Measurements as given in ChEMBL document CHEMBL4270544, “Design, synthesis and biological evaluation of a novel tubulin inhibitor 7a3 targeting the colchicine binding site” (Eur J Med Chem, 2018).
Calls of active or inactive are those of the source. No cut-off for these calls is given here.

How the values were obtained:
HeLa = test: Antiproliferative activity against human HeLa cells after 72 hrs by CCK8 assay; type: functional, cell-based
Outline: (§1)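 CCK-8 proliferation assay with CA-4 as positive control. IC50 is the concentration giving 50% inhibition of proliferation. Mean ± SEM from three independent experiments.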

A549 = test: Antiproliferative activity against human A549 cells after 72 hrs by CCK8 assay; type: functional, cell-based; details: A549, 72 h; outline: as §1
SK-OV-3 [1] = test: Cell cycle arrest in human SKOV3 cells assessed as accumulation at G0/G1 phase at 40 nM after 24 hrs by propidium iodide staining based flow cytometry (reference value: 67.79%); type: functional
Outline: (§2)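 SK-OV-3 cells exposed to 40, 80 or 160 nM for 24 h, with untreated cells as control. Stained with PI and analysed by flow cytometry for phase distribution. Mean ± SEM of three independent experiments; t-test against control.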

SK-OV-3 [2] = test: Cell cycle arrest in human SKOV3 cells assessed as accumulation at S phase at 40 nM after 24 hrs by propidium iodide staining based flow cytometry (reference value: 18.09%); type: functional; outline: as §2
SK-OV-3 [3] = test: Cell cycle arrest in human SKOV3 cells assessed as accumulation at G2/M phase at 80 nM after 24 hrs by propidium iodide staining based flow cytometry (reference value: 24.99%); type: functional; outline: as §2
SK-OV-3 [4] = test: Induction of apoptosis in human SKOV3 cells assessed as live cells at 40 nM after 48 hrs by Annexin-V-FITC/propidium iodide staining based flow cytometry (reference value: 94.43%); type: functional
SK-OV-3 [5] = test: Induction of apoptosis in human SKOV3 cells assessed as early apoptotic cells at 40 nM after 48 hrs by Annexin-V-FITC/propidium iodide staining based flow cytometry (reference value: 0.97%); type: functional
SK-OV-3 [6] = test: Induction of apoptosis in human SKOV3 cells assessed as late apoptotic cells at 40 nM after 48 hrs by Annexin-V-FITC/propidium iodide staining based flow cytometry (reference value: 3.93%); type: functional
SK-OV-3 [7] = test: Induction of apoptosis in human SKOV3 cells assessed as necrotic cells at 40 nM after 48 hrs by Annexin-V-FITC/propidium iodide staining based flow cytometry (reference value: 0.67%); type: functional
SK-OV-3 [8] = test: Induction of apoptosis in human SKOV3 cells assessed as live cells at 80 nM after 48 hrs by Annexin-V-FITC/propidium iodide staining based flow cytometry (reference value: 94.43%); type: functional
SK-OV-3 [9] = test: Induction of apoptosis in human SKOV3 cells assessed as necrotic cells at 80 nM after 48 hrs by Annexin-V-FITC/propidium iodide staining based flow cytometry (reference value: 0.67%); type: functional
SK-OV-3 [10] = test: Induction of apoptosis in human SKOV3 cells assessed as early apoptotic cells at 160 nM after 48 hrs by Annexin-V-FITC/propidium iodide staining based flow cytometry (reference value: 0.97%); type: functional
SK-OV-3 [11] = test: Induction of apoptosis in human SKOV3 cells assessed as necrotic cells at 160 nM after 48 hrs by Annexin-V-FITC/propidium iodide staining based flow cytometry (reference value: 0.67%); type: functional
SK-OV-3 [12] = test: Antimigratory activity against human SKOV3 cells assessed as wound closure at 80 nM after 24 hrs by microscopy based scratch wound assay (reference value: 79.5 +/- 2.8%); type: functional
SK-OV-3 [13] = test: Antimigratory activity against human SKOV3 cells assessed as number of migrated cells at 25 nM after 24 hrs by crystal violet staining based transwell migration assay (reference value: 49.3 to 50.7); type: functional
SK-OV-3 [14] = test: Antimigratory activity against human SKOV3 cells assessed as number of migrated cells at 100 nM after 24 hrs by crystal violet staining based transwell migration assay (reference value: 49.3 to 50.7); type: functional
Bos taurus = species on record: Bos taurus; test: Inhibition of bovine MAP-rich tubulin polymerization at 40 uM measured every 1 min for 30 mins relative to control
Outline: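 Purified tubulin polymerization followed at 37 °C by absorbance at 340 nm, read every 1 min for 30 min. Test concentrations 2.5, 10 and 40 µM. CA-4 at 10 µM served as positive control and DMSO (1%, v/v) as vehicle. Polymerization is expressed relative to the vehicle group.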

SK-OV-3 [15] = test: Inhibition of tubulin assembly in human SKOV3 cells assessed as disorganized spindle formation at 10 to 1000 nM after 24 hrs by DAPI staining based immunofluorescence microscopic method; type: functional, cell-based
Outline: (§3)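 SK-OV-3 cells exposed to DMSO or 10, 100 or 1000 nM for 24 h. Fixed in methanol, stained with FITC anti-β-tubulin antibody, counterstained with DAPI, and imaged by confocal microscopy.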

SK-OV-3 [16] = test: Inhibition of tubulin assembly in human SKOV3 cells assessed as disorganized microtubule polymerization at 10 to 1000 nM after 24 hrs by DAPI staining based immunofluorescence microscopic method; type: functional, cell-based; outline: as §3
[17] = Cmax in C57 mouse at 50 mg/kg, ip administered as single dose by LC-MS/MS analysis; type: ADME, organism-based; design: dose 50 mg/kg, route intraperitoneal; details: in vivo
Outline: (§4)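 Male C57 mice, one intraperitoneal dose. Blood drawn from submaxillary vein at 0, 5, 15, 30 min and 1, 2, 4, 8, 12, 24 h. Plasma measured by LC/MS/MS in MRM mode with CA-4 as internal standard. Calibration by weighted linear regression over 0.01–500 ng/mL. Parameters obtained by non-compartmental analysis.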

[18] = Mean residence time in C57 mouse at 50 mg/kg, ip administered as single dose by LC-MS/MS analysis; type: ADME, organism-based; details: in vivo; outline: as §4
SK-OV-3 [19] = test: Antitumor activity against human SKOV3 cells xenografted in Balb/c mouse assessed as reduction in tumor growth at 50 mg/kg, ip administered every two days for three times measured every 3 to 4 days relative to control; type: functional; design: scale not given: the % may be the effect or the level left
Outline: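 Six-week-old Balb/c nude mice given subcutaneous SK-OV-3 cells in the back. Randomised into three groups at about 200 mm3 tumour size. Dosed 50 mg/kg intraperitoneally in 5% DMSO/olive oil every two days, three times; vehicle group as control. Tumour volume and body weight tracked; six animals per group, mean ± SEM, t-test.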

Mus musculus [20] = test: Toxicity in Balb/c mouse xenografted with human SKOV3 cells assessed as pathological changes in heart at 50 mg/kg, ip administered every two days for three times by hematoxylin and eosin staining based assay; type: organism-based; details: in vivo
Outline: (§5)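 In SK-OV-3 xenografted Balb/c nude mice dosed 50 mg/kg intraperitoneally in 5% DMSO/olive oil every two days, three times, organs were collected and examined after H&E staining.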

Mus musculus [21] = test: Toxicity in Balb/c mouse xenografted with human SKOV3 cells assessed as pathological changes in liver at 50 mg/kg, ip administered every two days for three times by hematoxylin and eosin staining based assay; type: organism-based; details: in vivo; outline: as §5
Mus musculus [22] = test: Toxicity in Balb/c mouse xenografted with human SKOV3 cells assessed as pathological changes in spleen at 50 mg/kg, ip administered every two days for three times by hematoxylin and eosin staining based assay; type: organism-based; details: in vivo
Outline: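 Six-week-old Balb/c nude mice received subcutaneous SK-OV-3 cells in the back. At ~200 mm3 tumour size they were randomized to vehicle or drug groups, six per group. Drug was given in 5% (v/v) DMSO/olive oil, intraperitoneally, every two days for three doses. Heart, liver, spleen, lung and kidney were collected and examined by H&E staining.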

IC50 (HeLa): 32.8 nM
IC50 (A549): 67 nM
inhibition (Bos taurus): 85.3%
Cmax [17]: 882 ng/mL
MRT [18]: 1.51 h
SMILES: CCOc1ccc(-c2cn(C)nc2-c2cc(OC)c(OC)c(OC)c2)cc1
Activity (SK-OV-3 [1]): 54.42%
Activity (SK-OV-3 [2]): 20.99%
Activity (SK-OV-3 [3]): 34.65%
Activity (SK-OV-3 [4]): 91.03%
Activity (SK-OV-3 [5]): 1.35%
Activity (SK-OV-3 [6]): 6.65%
Activity (SK-OV-3 [7]): 0.97%
Activity (SK-OV-3 [8]): 73.56%
Activity (SK-OV-3 [9]): 2.72%
Activity (SK-OV-3 [10]): 9.46%
Activity (SK-OV-3 [11]): 1.28%
Activity (SK-OV-3 [12]): 44.3%
Activity (SK-OV-3 [13]): 27.3
Activity (SK-OV-3 [14]): 18.3
inhibition (SK-OV-3 [15]): Active
inhibition (SK-OV-3 [16]): Active
Activity (SK-OV-3 [19]): 62.8%
Activity (Mus musculus [20]): Non-Toxic
Activity (Mus musculus [21]): Non-Toxic
Activity (Mus musculus [22]): Non-Toxic
